This is an account of results in ChEMBL document CHEMBL1122898, “Antiulcer agents. 1. Gastric antisecretory and cytoprotective properties of substituted imidazo[1,2-a]pyridines” (1985).

What all share (assay type): functional
Assay [1] has as its system Canis familiaris. In words: Inhibition of histamine stimulated gastric acid secretion in adult mongrel dogs at dose 5 mg/kg given intravenously. The following applies: Canis lupus familiaris, Stomach, route intravenous. In outline: (§1)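 Dogs with Heidenhain pouches, 12–18 kg, fasted 18 h. Compound given iv in 3 mL or by gavage in 5 mL of 0.4% methylcellulose/saline, 1 h after infusion start. 30-min collections titrated. Summed 3-h AO against the same dog's control AO gives % inhibition. Usually one dog per compound.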

Assay [2] is filed under the species Rattus norvegicus. The experiment in a line: Oral gastric cytoprotective activity in the rat against ethanol-induced lesions. The following applies: Stomach. The method, boiled down:
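Rats fasted and water-deprived for 20 h. Compound given orally, 1–30 mg/kg in 0.4% methylcellulose/saline, 30 min before 1 mL absolute ethanol po. Killed 1 h after ethanol. Linear hemorrhagic lesion lengths totalled per stomach, expressed as group mean. ED50 by linear regression.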

Assay [3] deals with Rattus norvegicus. The experiment in a line: Gastric antisecretory activity in the pylorus-ligated rat and the reduction in acid output was measured after 4 hr by intraperitoneal (ip) administration of 40 mg/kg dose. The method, boiled down:
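Male Charles River CD rats, 150–200 g, fasted 24 h. Pylorus ligated under Brevital anesthesia. 40 mg/kg given ip in 2.5% Tween 80 at ligation. Stomach contents collected at 4 h and titrated with 0.1 N NaOH to pH 7.0. % inhibition from mean AO, 6 treated vs 8 control rats. Student's t test.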

Assay [4] concerns Canis familiaris. The experiment in a line: Inhibition of histamine stimulated gastric acid secretion in adult mongrel dogs at dose 2 mg/kg given intravenously. The following applies: Canis lupus familiaris, Stomach, route intravenous. In outline: as §1
Assay [5] has as its system Canis familiaris. The experiment in a line: Inhibition of histamine stimulated gastric acid secretion in adult mongrel dogs at dose 8 mg/kg given orally. The following applies: Canis lupus familiaris, Stomach, route oral. The method, boiled down: as §1
Assay [6] relates to Canis familiaris. In words: Inhibition of histamine stimulated gastric acid secretion in adult mongrel dogs at dose 1 mg/kg given intravenously. Particulars: Canis lupus familiaris, Stomach, route intravenous. The method, boiled down: as §1
Assay [7] deals with Canis familiaris. The experiment in a line: Inhibition of histamine stimulated gastric acid secretion in mongrel dogs following 4 mg/kg p.o. administration. The following applies: Canis lupus familiaris, Stomach, route oral. The method, boiled down: as §1

As usually defined, the inhibition in vivo is the relative decrease from the control value, in per cent. A word on the ED50: it is the dose that gives a 50% effect, or the effect in half of the subjects. For `Cc1nc2ccc(CCc3ccccc3)cn2c1CC#N`, in assay [1], the inhibition in vivo at 5 mg/kg was 0%. In assay [2], this compound came in with an ED50 of 2.7 mg/kg. Besides, the inhibition in vivo at 40 mg/kg in assay [3] is 8%.

For the compound `CCc1nc2c(OCc3ccccc3)cccn2c1C`, the inhibition in vivo at 2 mg/kg in assay [4] was determined as 78%. The compound further yielded an inhibition in vivo at 8 mg/kg in assay [5] of 27%. The ED50 in assay [2] amounted to 9.8 mg/kg. In assay [3], this compound showed an inhibition in vivo at 40 mg/kg of 79%.

On to `Cc1nc2c(OCc3cccc4ccccc34)cccn2c1CC#N`, for which at 5 mg/kg the inhibition in vivo in assay [1] was 78%. In assay [5], the inhibition in vivo at 8 mg/kg is 15%. In assay [2], this compound gave an ED50 of 9.8 mg/kg. This compound also showed an inhibition in vivo at 40 mg/kg in assay [3] of 0%.

For the compound `Cc1nc2cccc(CCc3ccccc3)n2c1CC#N`, 1 mg/kg produced 71% inhibition in vivo in assay [6]. For the same compound, the inhibition in vivo at 8 mg/kg in assay [5] turned out to be 9%. This compound had an ED50 in assay [2] of 7.2 mg/kg. The compound further yielded an inhibition in vivo at 40 mg/kg in assay [3] of 20%.

In assay [4], `Cc1nc2c(OCc3ccccc3)cccn2c1CC(=N)S` returned an inhibition in vivo at 2 mg/kg of 21%. 4 mg/kg produced 34% inhibition in vivo in assay [7]. This compound came in with an inhibition in vivo at 5 mg/kg in assay [1] of 62%. The inhibition in vivo at 8 mg/kg in assay [5] came out at 60%. Further, the ED50 in assay [2] was 7 mg/kg. The compound further displayed an inhibition in vivo at 40 mg/kg in assay [3] of 67%.

On to `Cc1nc2c(OCc3ccc(C(F)(F)F)cc3)cccn2c1CC#N`, for which testing at 2 mg/kg in assay [4] gave an inhibition in vivo of 44%. The inhibition in vivo at 4 mg/kg in assay [7] came to 27%. For the same compound, at 5 mg/kg the inhibition in vivo in assay [1] was 59%. The compound also had an inhibition in vivo at 8 mg/kg in assay [5] of 25%. This compound also showed an ED50 in assay [2] of 3 mg/kg. Further, testing at 40 mg/kg in assay [3] gave an inhibition in vivo of 26%.

For the compound `COc1ccc(COc2cccn3c(CC#N)c(C)nc23)cc1`, the inhibition in vivo at 2 mg/kg in assay [4] was 43%. 4 mg/kg produced 13% inhibition in vivo in assay [7]. In assay [5], the inhibition in vivo at 8 mg/kg is 7%. In assay [3], this compound registered an inhibition in vivo at 40 mg/kg of 25%.

In the case of `CC(C)c1nc2c(OCc3ccccc3)cccn2c1CC#N`, the inhibition in vivo at 4 mg/kg in assay [7] was 36%. The same compound registered an inhibition in vivo at 5 mg/kg in assay [1] of 96%. Besides, at 8 mg/kg the inhibition in vivo in assay [5] was 39%. Also, the ED50 in assay [2] was 5 mg/kg. This compound came in with an inhibition in vivo at 40 mg/kg in assay [3] of 72%.

In assay [4], `Cc1nc2c(OC(C)c3ccccc3)cccn2c1CC#N` (configuration not stated) displayed an inhibition in vivo at 2 mg/kg of 78%. In addition, in assay [7], the inhibition in vivo at 4 mg/kg was determined as 6%. Further, the inhibition in vivo at 5 mg/kg in assay [1] is 97%. Further, the inhibition in vivo at 8 mg/kg in assay [5] was determined as 45%. Also, in assay [2], the 50% effect level (ED50) was put at a dose of 3.7 mg/kg. In addition, the inhibition in vivo at 40 mg/kg in assay [3] was 96%.

Regarding `Cc1nc2c(OCc3ccccc3)cccn2c1COC(=O)C(C)(C)C`, the inhibition in vivo at 2 mg/kg in assay [4] was found to be 43%. This compound gave an inhibition in vivo at 8 mg/kg in assay [5] of 12%. Besides, the ED50 in assay [2] came out at 8 mg/kg. In assay [3], this compound registered an inhibition in vivo at 40 mg/kg of 48%.

In turn, `Cc1nc2c(S(=O)(=O)Cc3ccccc3)cccn2c1CC#N` registered an inhibition in vivo at 5 mg/kg in assay [1] of 6%. The ED50 in assay [2] worked out at 16 mg/kg. Moreover, the inhibition in vivo at 40 mg/kg in assay [3] was determined as 9%.

In assay [1], `Cc1nc2c(OCc3cccc(C(F)(F)F)c3)cccn2c1CC#N` gave an inhibition in vivo at 5 mg/kg of 30%. Further, in assay [5], the inhibition in vivo at 8 mg/kg was found to be 38%. For the same compound, the ED50 in assay [2] was 6.5 mg/kg. In assay [3], the inhibition in vivo at 40 mg/kg amounted to 61%.

Turning to `Cc1cc(C)c(COc2cccn3c(CC#N)c(C)nc23)c(C)c1`, at 2 mg/kg the inhibition in vivo in assay [4] was 22%. Moreover, in assay [7], the inhibition in vivo at 4 mg/kg is 0%. This compound also had an inhibition in vivo at 5 mg/kg in assay [1] of 86%. Further, the inhibition in vivo at 8 mg/kg in assay [5] was found to be 40%. In assay [3], this compound had an inhibition in vivo at 40 mg/kg of 49%.

The compound `Cc1nc2c(OCc3ccccc3)cccn2c1C` came in with an inhibition in vivo at 1 mg/kg in assay [6] of 90%. Further, in assay [7], the inhibition in vivo at 4 mg/kg turned out to be 0%. The compound further had an inhibition in vivo at 8 mg/kg in assay [5] of 26%. Further, it took a dose of 10 mg/kg to reach the 50% effect level in assay [2] (ED50). Moreover, in assay [3], the inhibition in vivo at 40 mg/kg was 99%.

For `Cc1nc2c(OCc3ccncc3)cccn2c1CC#N`, in assay [1], the inhibition in vivo at 5 mg/kg was found to be 36%. Moreover, the 50% effective dose (ED50) in assay [2] was 2.6 mg/kg. The compound also came in with an inhibition in vivo at 40 mg/kg in assay [3] of 51%.

`Cc1nc2c(OCc3ccccc3)cccn2c1CC(=O)N(C)C` registered an inhibition in vivo at 1 mg/kg in assay [6] of 16%. This compound yielded an inhibition in vivo at 40 mg/kg in assay [3] of 37%.

`Cc1nc2c(OCc3ccoc3)cccn2c1CC#N` returned an inhibition in vivo at 5 mg/kg in assay [1] of 60%. Moreover, in assay [5], the inhibition in vivo at 8 mg/kg turned out to be 42%. For the same compound, the ED50 in assay [2] is 1.4 mg/kg. Further, the inhibition in vivo at 40 mg/kg in assay [3] was determined as 99%.

For the compound `CCc1c(C)nc2c(OCc3ccccc3)cccn12`, the inhibition in vivo at 2 mg/kg in assay [4] is 37%. Besides, it took a dose of 2 mg/kg to reach the 50% effect level in assay [2] (ED50).

Turning to `Cc1nc2c(Oc3ccccc3)cccn2c1CC#N`, the inhibition in vivo at 5 mg/kg in assay [1] was found to be 0%. Also, the ED50 in assay [2] came out at 3.4 mg/kg. The compound also had an inhibition in vivo at 40 mg/kg in assay [3] of 24%.

Consider `Cc1cn2cccc(OCc3ccccc3)c2n1`, for which, in assay [4], the inhibition in vivo at 2 mg/kg was determined as 61%. In addition, in assay [1], the inhibition in vivo at 5 mg/kg was 70%. The inhibition in vivo at 8 mg/kg in assay [5] was found to be 0%. Besides, the ED50 in assay [2] was found to be 4 mg/kg. Further, in assay [3], the inhibition in vivo at 40 mg/kg was found to be 62%.
